# Compounds with a hit are over-represented: about 3.6% of the library has one in this group of screens.
# NS3 helicase inh: inhibitors of HCV NS3 helicase, primary screen, biochemical, Cy5 molecular beacon fluorescence; inhibition, % at 10.9 µM; hit rate 0.56% among 290,000; NS3 helicase DNA unwinding;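 active means inhibition above the mean of all tested compounds plus 3 SD, set per campaign, cut at about 35% in these data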;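 further: 0% = DMSO wells and 100% = thioflavine S control wells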
#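 Test system: hepatitis C virus NS3 helicase domain fragment enzyme. Also added: annealed dual-labelled DNA beacon duplex, ATP-started. Timing: 60 min unwinding reaction at 25 °C after ATP addition. Technique: Cy5 fluorescence. Measure: % inhibition of unwinding.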
# FGF22 binding: binders of human FGF22 protein, primary screen, FGF22 synaptogenesis inhibitor project, biophysical, thermal shift, single point. recombinant FGF22 thermal shift, SYPRO orange fluorescence; percent of sucrose octasulfate shift, DMSO zero. activity (Tm shift, normalised), % at 9.99 µM. hit rate 1.5% among 340,000;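 active means mean Tm shift, scaled 0 neutral to 100 positive control, at about 1.3% or above, every replicate too, limit read from the data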
# Target sequence (Q9HCT0 whole entry, looked up): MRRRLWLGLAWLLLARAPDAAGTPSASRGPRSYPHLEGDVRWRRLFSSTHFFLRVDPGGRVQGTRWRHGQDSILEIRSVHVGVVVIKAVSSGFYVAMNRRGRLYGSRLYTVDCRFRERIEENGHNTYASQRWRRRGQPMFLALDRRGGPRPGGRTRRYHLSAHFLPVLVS
# NR3A LBD binder: binders of NR3A ligand-binding domain, primary screen, biophysical, differential scanning fluorimetry, uHTS | Glutamate receptor ionotropic, NMDA 3A (GRIN3A) ligand-binding domain | NR3A LBD differential scanning fluorimetry, Tm shift; 0% = protein alone, 100% = glycine-bound protein | Tm shift relative to glycine control, % at 25 µM | hit rate 2.5% among 340,000;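 active means melting temperature shift of at least 10% of the positive control shift, at one fixed dose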
# ZTA counter: blocks Epstein-Barr virus ZTA, an EBNA-1 counter-screen | inhibition, % at 11 µM | hit rate 0.15% among 320,000 | ZTA-DNA binding, fluorescence polarization | P03206; in the data active means inhibition above about 33%
# Target sequence (P03206 whole entry, looked up): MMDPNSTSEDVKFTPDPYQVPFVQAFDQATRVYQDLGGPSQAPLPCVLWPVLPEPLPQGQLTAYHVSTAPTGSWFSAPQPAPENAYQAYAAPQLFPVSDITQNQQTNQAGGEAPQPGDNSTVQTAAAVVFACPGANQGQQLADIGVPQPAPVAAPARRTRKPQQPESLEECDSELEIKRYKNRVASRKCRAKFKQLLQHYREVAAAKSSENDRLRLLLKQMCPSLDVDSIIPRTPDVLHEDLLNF
# DNA FID counter: compounds displacing fluorescent DNA intercalator, primary screen, artefact control for HCV NS3 helicase inhibitor project, biochemical, FID fluorescence; hit rate 0.17% among 290,000; DNA fluorescent intercalator displacement; inhibition, % at 7.9 µM; AID 1845, 2009; in the data active means inhibition above about 37%;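 further: 0% = vehicle and 100% = reference compound; higher means more ethidium bromide displaced from hairpin DNA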
# EBNA-1 inh: EBNA-1 DNA-binding inhibitors, primary screen, biochemical, fluorescence polarization. inhibition, % at 14.8 µM. hit rate 0.34% among 300,000. AID 1950, 2009; in the data active means inhibition above about 28%
# Starred values were filed as active, the others as inactive; nt = no result shown.
SMILES,NS3 helicase inh,FGF22 binding,NR3A LBD binder,ZTA counter,DNA FID counter,EBNA-1 inh
C[C@H]1CN([C@@H](C)CO)C(=O)Cc2cc(NC(=O)CCCCCC(=O)Nc3ccccc3N)ccc2O[C@@H]1CN(C)S(=O)(=O)c1ccc(F)cc1,nt,-0.6,nt,nt,nt,nt
Cc1ccc(CN2CCN(Cc3cnc(C)s3)CC2CCO)o1 (stereo unspecified),-1.5,44.0*,1.9,-20.1,0.2,-11.4
O=C(Nc1ccc2nc(-c3ccco3)c(-c3ccco3)nc2c1)NC1CC1,47.4*,nt,-7.0,nt,-5.6,nt
CO[C@H]1O[C@H](CO)[C@@H](OC(=O)Nc2cccc(F)c2)[C@H](OC(=O)Nc2ccccc2)[C@H]1OC(=O)Nc1ccccc1,nt,0.0,nt,nt,nt,nt
Cc1nc(N)sc1-c1csc(Nc2cccc(O)c2)n1,3.8,0.0,-0.2,11.7,2.1,0.0
CCSC1=C(C#N)C2(CCCCC2)C2=C(CC(C)(C)CC2=O)N1,-9.3,-0.2,-1.4,-5.2,-7.0,-0.6
COc1ccc(CC(=O)NNC(=O)CCc2ccccc2)cc1OC,-3.4,43.2*,-0.5,-8.4,-4.2,3.4
COc1ccc(Nc2nc(-c3cccc(OC)c3O)nc3ccccc23)cc1,-5.2,0.3,11.4*,nt,3.9,nt
O=C(Nc1cccc(-c2csc(Nc3ccc(Cl)cc3)n2)c1)c1ccccc1,nt,0.2,25.4*,-4.3,nt,-7.8
N#C/C(C(=O)Oc1ccccc1)=C1\C=Cc2ccccc2N1,-6.8,nt,20.1*,-19.9,-6.2,-2.9
CO[C@H]1CN(C)C(=O)c2cc(NC(=O)C3CC3)ccc2OC[C@H](C)N(C(=O)c2cccnc2)C[C@@H]1C,nt,-0.4,nt,nt,nt,nt
O=S(=O)(NCC[C@@H]1CC[C@H](NS(=O)(=O)c2ccccc2Cl)[C@H](CO)O1)c1ccc(Cl)cc1,nt,0.7,nt,nt,nt,nt
COc1ccc(CCN=C(C)c2cc(C)c(C)cc2O)cc1OC,9.1,-0.3,14.8*,-7.9,-2.4,-2.6
COc1ccc(S(=O)(=O)CCC(=O)N2CCN(c3ccccc3F)CC2)cc1,7.2,44.1*,-1.0,-17.5,-22.4,-5.5
COc1ccc(NC(=O)c2cc3ccccc3cc2O)cc1,20.7,-0.2,7.1,12.1,-11.2,17.9
O=C(C[C@H]1C[C@@H]2c3cc(NC(=O)Nc4ccccc4F)ccc3O[C@@H]2[C@@H](CO)O1)NCc1ccc(Oc2ccccc2)cc1,nt,0.3,nt,nt,nt,nt
C[C@H](CO)N1C[C@H](C)[C@@H](CN(C)C(=O)Nc2ccc(C(F)(F)F)cc2)Oc2c(NC(=O)Nc3ccc(C(F)(F)F)cc3)cccc2C1=O,nt,1.0,27.9*,nt,nt,nt
COc1ccc(NC(=O)Nc2ccc3c(c2)C(=O)N([C@H](C)CO)C[C@H](C)[C@@H](CN(C)C(=O)C2CCCCC2)OCCCC[C@@H](C)O3)cc1,nt,-0.1,nt,nt,nt,nt
C[C@@H]1CCCCO[C@H](CN(C)C(=O)CCCN(C)C)[C@H](C)CN([C@@H](C)CO)C(=O)c2cc(NC(=O)c3ccncc3)ccc2O1,nt,0.4,nt,nt,nt,nt
C[C@H](CO)N1C[C@H](C)[C@@H](CN(C)C(=O)Nc2ccc(C(F)(F)F)cc2)Oc2ccc(NC(=O)Nc3ccc(C(F)(F)F)cc3)cc2C1=O,nt,0.1,10.1*,nt,nt,nt
O=C(Oc1ccccc1)c1ccccc1,nt,0.1,-1.0,nt,nt,nt
N#C[C@@H]1[C@@H](c2ccc(-c3ccncc3)cc2)[C@@H](CO)N1C(=O)C1CCC1,nt,0.1,nt,nt,nt,nt
Clc1cccc(N/N=C(\Cc2nc3ccccc3[nH]2)c2ccccc2)c1,-10.2,nt,30.6*,0.9,-0.7,-1.6
O=C(Nc1cccc2ccccc12)N1CCOCC1,0.3,nt,17.3*,-0.1,3.7,-3.5
Cc1nc(-c2ccccn2)sc1C(=O)Nc1ccc(Cl)c(Cl)c1,-18.1,nt,25.6*,-2.6,-1.0,0.5
SMILES,NS3 helicase inh,FGF22 binding,NR3A LBD binder,ZTA counter,DNA FID counter,EBNA-1 inh
COc1ccc(CCNC(=O)C(=O)NCCC2CCCCN2S(=O)(=O)c2cccs2)cc1 (stereo unspecified),nt,0.1,-0.3,9.4,nt,-1.9
C/C=C/c1cnc2c(c1)C(=O)N([C@H](C)CO)C[C@@H](C)[C@H](CN(C)S(=O)(=O)c1cn(C)cn1)O2,nt,-0.2,nt,nt,nt,nt
Cc1ccc(S(=O)(=O)Nc2ccc(Nc3ccccc3)cc2)cc1,-15.7,-0.1,24.1*,-16.5,-5.4,-7.3
C=C(C)C(O)CC/C(C)=C/Cc1c(O)ccc(C(=O)/C=C/c2ccc(O)cc2)c1O (stereo unspecified),nt,0.2,14.8*,nt,nt,nt
O=C(Nc1ccccc1)N1C(=O)C2(OCCO2)c2ccccc21,-15.1,nt,12.8*,0.7,2.6,-7.5
Cc1noc(C)c1S(=O)(=O)Nc1cccc2c1O[C@H](CN(C)C(=O)Nc1ccc3c(c1)OCO3)[C@H](C)CN([C@@H](C)CO)C2=O,nt,-0.3,nt,nt,nt,nt
Cc1ccc(NC(=O)CC2S/C(=N/N=C/C=C/c3ccccc3)NC2=O)cc1Cl (stereo unspecified),-4.5,0.6,15.2*,-5.9,-3.7,-7.2
S=c1[nH]nc(-c2cc(-c3ccccc3)n[nH]2)n1/N=C/c1ccc(Cl)c(Cl)c1,0.2,-0.1,24.3*,-9.0,-3.2,-1.9
NC(=S)NN=C1CCCCCCCCC1,nt,-0.2,-0.2,nt,nt,nt
CO[C@@H]1CN(C)C(=O)c2cc(NC(=O)c3ccc(F)cc3)ccc2OC[C@@H](C)N(C(=O)c2ccc(F)cc2)C[C@@H]1C,nt,0.3,nt,nt,nt,nt
CC(=O)Nc1ccc(S(=O)(=O)NC2=C(N3CCN(c4ccc(F)cc4)CC3)C(=O)c3ccccc3C2=O)cc1,-0.6,0.0,15.6*,-3.0,1.4,-4.8
O=C(NCc1ccccc1)c1ccc2nnsc2c1,-0.5,0.0,-1.5,3.2,3.0,-2.1
NS(=O)(=O)c1ccc(NC(=O)COC(=O)c2ccc(S(=O)(=O)N3CCOCC3)cc2)cc1,nt,nt,14.0*,nt,nt,nt
Oc1ccccc1-c1nc(NCc2ccccc2)c2ccccc2n1,-11.9,0.1,16.3*,-8.7,-0.9,3.1
Cn1c(C(=O)Nc2ccccc2)cc2sccc21,-3.3,nt,21.7*,-27.6,-8.6,0.1
CN(C)/C=C/C(=O)c1ccc(Br)s1,17.1,43.3*,0.1,3.4,-4.9,6.8
Cc1nc2ccc(NC(=O)c3cccc(S(=O)(=O)N(C)c4ccccc4)c3)cc2s1,-19.2,nt,18.1*,-0.6,-9.9,-2.8
COc1ccc(CN2CC3(CN(C(=O)Cc4ccncc4)C3)c3c([nH]c4cc(OC)ccc34)[C@H]2CO)cc1,nt,-0.3,nt,nt,nt,nt
C[C@@H]1CN([C@@H](C)CO)C(=O)c2cc(NC(=O)CCN3CCOCC3)ccc2O[C@@H]1CN(C)CC1CC1,nt,0.0,nt,nt,nt,nt
CCNC(=O)NC(=O)CSc1ccccc1F,4.4,nt,8.2,7.5,-3.8,-9.1
Cc1ccc(S(=O)(=O)N(C)C[C@H]2OCCCC[C@H](C)Oc3ccc(NC(=O)c4ccccc4)cc3C(=O)N([C@H](C)CO)C[C@H]2C)cc1,nt,-0.3,nt,nt,nt,nt

# Compound activity from PubChem.
